The source of these data is ChEMBL document CHEMBL2375226, “Bivalent angiotensin II suppresses oxidative stress-induced hyper-responsiveness of angiotensin II receptor type I” (Eur J Med Chem, 2013).

Structures are written as SMILES. Calls of active or inactive are those of the source. The rule behind the calls is not given here.

Experiment [1] relates to HEK293. Kind of experiment: Stimulation of EGFP-tagged rat AT1 receptor expressed in HEK cells assessed as increase in intracellular calcium level at 10 nM after 3 mins by fluorimetric assay. On the technique in general: Calcium assays in cells follow changes in intracellular calcium, usually with a dye or a luminescent sensor.
Experiment [2] relates to HEK293. Kind of experiment: Stimulation of EGFP-tagged rat AT1 receptor expressed in HEK cells assessed as increase in degree of aggregation at 5 nM under non-oxidative condition by image correlation spectroscopic analysis. In kind it is cell-based. The method, boiled down:
(§1)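 HEK cells expressing EGFP-tagged AT₁R were plated at 1.5 × 10⁵ cells per glass-bottom dish. Where stated, cells were pre-treated with H₂O₂ for 3 h. Cell surfaces were imaged before and after 5 nM monovalent Ang II (or a 5 nM total 1:1 mixture) or 2.5 nM bivalent peptide. Imaging used a 488 nm laser and a 60× oil objective. Image correlation spectroscopy gave mean fluorescence intensity, cluster density and degree of aggregation versus unstimulated baseline.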

Experiment [3] relates to HEK293. Kind of experiment: Stimulation of EGFP-tagged rat AT1 receptor expressed in HEK cells assessed as increase in degree of aggregation at 5 nM under H2O2-induced oxidative stress condition by image correlation spectroscopic analysis. In kind it is cell-based. The method, boiled down:
as §1

The subject of experiment [4] is HEK293. Kind of experiment: Stimulation of EGFP-tagged rat AT1 receptor expressed in HEK cells assessed as increase in cluster density value at 5 nM under H2O2-induced oxidative stress condition by image correlation spectroscopic analysis. In kind it is cell-based. The method, boiled down:
as §1

In experiment [5] the test system is HEK293. Kind of experiment: Stimulation of EGFP-tagged rat AT1 receptor expressed in HEK cells assessed as increase in cluster density value at 5 nM under non-oxidative condition by image correlation spectroscopic analysis relative to control. In kind it is cell-based. The gist of the method: as §1
For experiment [6], the system named is HEK293. Briefly: Stimulation of EGFP-tagged rat AT1 receptor expressed in HEK cells assessed as increase in mean fluorescence intensity at 5 nM under non-oxidative condition by image correlation spectroscopic analysis relative to control. In kind it is cell-based. The gist of the method:
as §1

For experiment [7], the system named is HEK293. Briefly: Stimulation of EGFP-tagged rat AT1 receptor expressed in HEK cells assessed as increase in mean fluorescence intensity at 5 nM under H2O2-induced oxidative stress condition by image correlation spectroscopic analysis relative to control. In kind it is cell-based. The gist of the method: as §1
In experiment [8] the test system is HEK293. Kind of experiment: Stimulation of EGFP-tagged rat AT1 receptor expressed in HEK cells assessed as increase in intracellular calcium level at 5 nM after 3 mins under H2O2-induced oxidative stress condition by fluorimetric assay. In kind it is cell-based. The gist of the method: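 Before the Indo1-AM [Ca²⁺]i assay, AT₁R-HEK cells were exposed to H₂O₂ for 3 h to impose oxidative stress. They were then stimulated with 5 nM peptide, based on Ang II equivalents. Ratiometric emission at 405/490 nm (ex 338 nm) was monitored for 3 min after ligand addition. Ca²⁺ was derived by Kd-based calibration against EGTA and ionomycin ratios.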

The test system of experiment [9] is HEK293. Kind of experiment: Stimulation of EGFP-tagged rat AT1 receptor expressed in HEK cells assessed as increase in degree of aggregation at 2.5 nM under non-oxidative condition by image correlation spectroscopic analysis. In kind it is cell-based. The gist of the method:
as §1

The subject of experiment [10] is HEK293. Kind of experiment: Stimulation of EGFP-tagged rat AT1 receptor expressed in HEK cells assessed as increase in degree of aggregation at 2.5 nM under H2O2-induced oxidative stress condition by image correlation spectroscopic analysis. In kind it is cell-based. The method, boiled down:
as §1

Experiment [11] concerns HEK293. Briefly: Stimulation of EGFP-tagged rat AT1 receptor expressed in HEK cells assessed as decrease in cluster density value at 2.5 nM under H2O2-induced oxidative stress condition by image correlation spectroscopic analysis. In kind it is cell-based. The method, boiled down:
as §1

The subject of experiment [12] is HEK293. Kind of experiment: Stimulation of EGFP-tagged rat AT1 receptor expressed in HEK cells assessed as change in cluster density value at 2.5 nM under non-oxidative condition by image correlation spectroscopic analysis relative to control. In kind it is cell-based. The method, boiled down: as §1
In experiment [13] the test system is HEK293. Kind of experiment: Stimulation of EGFP-tagged rat AT1 receptor expressed in HEK cells assessed as increase in intracellular calcium level at 5 nM after 3 mins under H2O2-induced oxidative stress condition by fluorimetric assay.

Regarding `CC[C@H](C)[C@H](NC(=O)[C@H](Cc1ccc(O)cc1)NC(=O)[C@@H](NC(=O)[C@H](CCCNC(=N)N)NC(=O)[C@H](CC(=O)O)NC(=O)CCCCCNc1c(OC)c(=O)c1=O)C(C)C)C(=O)N[C@@H](Cc1cnc[nH]1)C(=O)N1CCC[C@H]1C(=O)N[C@@H](Cc1ccccc1)C(=O)O`, the result in experiment [1] was Active.
On to `CC[C@H](C)[C@H](NC(=O)[C@H](Cc1ccc(O)cc1)NC(=O)[C@@H](NC(=O)[C@H](CCCNC(=N)N)NC(=O)[C@@H](N)CC(=O)O)C(C)C)C(=O)N[C@@H](Cc1cnc[nH]1)C(=O)N1CCC[C@H]1C(=O)N[C@@H](Cc1ccccc1)C(=O)O`, for which the outcome in experiment [2] was inactive. Also, the outcome in experiment [3], in [4], in [5], in experiment [6], in experiment [7] and in experiment [8] was Active.
Turning to `CC[C@H](C)[C@H](NC(=O)[C@H](Cc1ccc(O)cc1)NC(=O)[C@@H](NC(=O)[C@H](CCCNC(=N)N)NC(=O)[C@H](CC(=O)O)NC(=O)CCCCCNc1c(N[C@@H](CC(=O)O)C(=O)N[C@@H](CCCNC(=N)N)C(=O)N[C@H](C(=O)N[C@@H](Cc2ccc(O)cc2)C(=O)N[C@H](C(=O)N[C@@H](Cc2cnc[nH]2)C(=O)N2CCC[C@H]2C(=O)N[C@@H](Cc2ccccc2)C(=O)O)[C@@H](C)CC)C(C)C)c(=O)c1=O)C(C)C)C(=O)N[C@@H](Cc1cnc[nH]1)C(=O)N1CCC[C@H]1C(=O)N[C@@H](Cc1ccccc1)C(=O)O`, the result in [9], in experiment [10] and in experiment [13] was Active. In addition, the outcome in experiment [11] and in experiment [12] was inactive.
